The values below come from PubChem BioAssay AID504899 (The Scripps Research Institute Molecular Screening Center, 2011).

The test system of the assay is DIO C57BL/6 mice, hepatic G6Pase mRNA, 15 mg/kg ip 6 d. Description: hepatic gluconeogenesis reduction in obese mice, late-stage follow-up, in vivo study for RORA inverse agonist project, diet-induced obese mice, pyruvate tolerance test, powder sample (AID 504899). Conditions: stronger effect = lower value. Summed up:
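Technique: glucometer blood glucose plus liver gene mRNA / System: obese high-fat-fed male C57BL/6 mice, 30 weeks old / Probe or stimulus: pyruvate challenge, 2 g/kg intraperitoneal / Measure: gene expression and glucose as % of vehicle / Timing: 6 h fast before pyruvate, glucose sampled 0, 15, 30, 60 min post-challenge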

Consider `O=S(=O)(Nc1ccc(C(O)(C(F)(F)F)C(F)(F)F)cc1)c1cccs1`, for which the PEPCK mRNA expression (DIO C57BL/6 mice, 15 mg/kg ip 6 d, measured here: hepatic PEPCK mRNA, % control) turned out to be 51%. Under “DIO C57BL/6 mice, 15 mg/kg ip 6 d, measured here: pyruvate tolerance test blood glucose”, this compound had a blood glucose of 76%. The G6Pase mRNA expression (dose or concentration not given here) was 52%.
